T cell HTS: T cell immune modulators affecting CD8 T cell-vesicle binding; 2C CD8+ T cell-vesicle binding, flow cytometry; hits give low values; response (vesicle binding), % at 7 µM; hit rate 0.068% among 330,000; AID 2052;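 active = response, share of CD8 T cells binding vesicles, and their 90th percentile fluorescence all below set limits, cut at about 80% in these data, passing the limit was not always enough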;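 also: values below 100% mean blocked vesicle binding to the CD8+ T cells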
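Assay system – 2C mouse CD8+ T cells · Also added – QL9-loaded Drosophila micro-vesicles · Timing – Cell–vesicle co-incubation 1.5 h at 37 °C, staining 20 min on ice · Signal – flow cytometry of vesicle-bound cells · Measure – percent CD8+ FL2 mean versus row control · Controls – Peptide-free naked vesicles (low) and QL9 vesicles with 0.7% DMSO vehicle (high)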
Myeloid diff 2: compounds promoting myeloid differentiation | ER-HoxA9 myeloid progenitors, lysozyme-GFP differentiation, flow cytometry | calls only at 10 µM | hit rate 1% among 360,000 | AID 624256;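 active = normalized GFP-positive differentiation at or above the plate's own cutoff, the solvent-only control mean plus 3 SD; inconclusive = no clear call, values can overlap the other calls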;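 also: cells exposed to compound for four days before flow analysis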
Casp6 inh: inhibitors of human caspase-6; purified caspase-6, Z-VEID-R110 cleavage fluorescence; inhibition, % at 12.5 µM; hit rate 0.53% among 350,000;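 active = mean inhibition across replicates at least about 35%, with every replicate also reaching that limit, limit read from the data; inconclusive = only one of the two criteria met; inactive = neither criterion met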
Target sequence (P55212 24-179 limits assumed): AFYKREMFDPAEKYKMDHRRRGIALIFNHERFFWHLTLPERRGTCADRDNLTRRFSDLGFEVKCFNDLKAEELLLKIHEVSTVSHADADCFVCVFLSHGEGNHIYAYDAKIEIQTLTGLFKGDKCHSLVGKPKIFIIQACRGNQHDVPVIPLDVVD
Target sequence (P55212 194-293 limits assumed): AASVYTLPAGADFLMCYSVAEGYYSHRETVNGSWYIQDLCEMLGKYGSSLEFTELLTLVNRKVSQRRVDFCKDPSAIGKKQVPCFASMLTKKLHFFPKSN
Vif imaging: HIV Vif inhibition; HEK293T cells, Vif self-association by quenched fluorescence, imaging, 24 h; inhibition, % at 7.49 µM; AID 602346; hit rate 0.35% among 340,000; in the data active = inhibition above about 50%, passing the limit was not always enough; inconclusive = no clear call, values can overlap the other calls; inactive = below about 31%
Each line names hits and unclear results; the compound was inactive in the other large screens. Hits are enriched below; roughly 1.4% of the tested compounds scored in any of these assays.

C[C@@H](NC(=O)C[C@H]1C[C@H]2c3cc(NS(C)(=O)=O)ccc3O[C@H]2[C@@H](CO)O1)c1ccccc1	none (no result: T cell HTS, Myeloid diff 2, Vif imaging)
COc1cccc(S(=O)(=O)N[C@H]2CC[C@H](CCn3cc(-c4ccc(F)cc4)nn3)O[C@@H]2CO)c1	none (no result: T cell HTS, Myeloid diff 2, Vif imaging)
C[C@@H](NC(=O)C[C@@H]1CC[C@H]2[C@@H](COC[C@@H](O)CN2Cc2cc(F)ccc2F)O1)c1ccccc1	none (no result: T cell HTS, Myeloid diff 2, Vif imaging)
CC1(C)CC(=O)C2=C(C1)Nc1ccccc1N(C(=O)C1CC1)C2c1ccco1 (configuration not stated)	Vif imaging 51.8
Nc1nc2c(ncn2COC(CO)CO)c(=O)[nH]1	Myeloid diff 2 active
CCOc1ccc(N2C(=O)CC(NCCNc3ccc([N+](=O)[O-])cn3)C2=O)cc1 (configuration not stated)	none
COc1ccc(C(=O)N/N=C/c2sc(N3CCOCC3)nc2-c2ccccc2)cc1OC	none
COc1ccc(NC(=O)CSc2nc(C3CC3)nc3ccccc23)c(OC)c1	none
C[C@@H]1CCCCO[C@@H](CN(C)C(=O)C2CCCCC2)[C@H](C)CN([C@@H](C)CO)C(=O)c2cc(NS(C)(=O)=O)ccc2O1	none (no result: T cell HTS, Myeloid diff 2, Vif imaging)
C[C@H](CO)N1C[C@H](C)[C@H](CN(C)C(=O)Nc2ccc3c(c2)OCO3)Oc2ccc(NC(=O)Cn3cnnn3)cc2CC1=O	none (no result: T cell HTS, Myeloid diff 2, Vif imaging)
CC1(C)N=C(N)NC(Nc2cccc(Br)c2)=N1	none (no result: Casp6 inh)
CC1=C(C(=O)OCc2ccccc2)C(c2ccc(Br)cc2)NC(=O)N1CCCCCC(=O)O (configuration not stated)	none (no result: T cell HTS)
CC(=O)Nc1nc(C)nc(-c2ccccc2OC(C)=O)n1	none
COc1ccc2oc(C(=O)OCC(=O)c3ccc4c(c3)OCCO4)c(C)c2c1	Myeloid diff 2 active (no result: Casp6 inh)
CCOC(=O)C1=NS(=O)(=O)NC(C)=C1	Casp6 inh 36 (no result: T cell HTS, Vif imaging)
O=C([C@H]1[C@H](CO)[C@H]2Cn3c(cccc3=O)[C@@H]1N2C(=O)c1ccccn1)N1CCCCC1	none (no result: T cell HTS, Myeloid diff 2, Vif imaging)
C[C@H](CO)N1C[C@H](C)[C@H](CN(C)Cc2ccncc2)Oc2ncc(C#CC3CCCCC3)cc2C1=O	none (no result: T cell HTS, Myeloid diff 2, Vif imaging)
C/C=C/c1ccc([C@H]2[C@@H](CO)N(C(=O)C3CC3)[C@H]2CN(C)S(C)(=O)=O)cc1	none (no result: T cell HTS, Myeloid diff 2, Vif imaging)
COc1ccccc1NC(=O)C(=N\O)/C(C)=N/O	Casp6 inh 39
COc1ccccc1NS(=O)(=O)c1cc([N+](=O)[O-])ccc1N/N=C/c1sc(N2CCOCC2)nc1-c1ccccc1	Myeloid diff 2 active
CCOC(=O)c1c(C)[nH]c(-c2csc(N)n2)c1C	Vif imaging 111.6 (no result: T cell HTS)
Cc1cccc(Nc2nc(-c3ccc(O)c(O)c3)cs2)n1	Vif imaging 63.9
COc1cc2c(cc1OC)C(c1ccc(-c3cc(Cl)ccc3Cl)o1)=NCC2	Myeloid diff 2 active (no result: Casp6 inh)
O=C(O)c1c2c(nc3ccc(S(=O)(=O)N4CCC(C(=O)NCc5ccc(Cl)cc5)CC4)cc13)CCCC2	Casp6 inh 65
COCCn1c(=NC(=O)c2ccc(S(=O)(=O)N3CCCc4ccccc43)cc2)sc2cc(S(C)(=O)=O)ccc21	Myeloid diff 2 active (no result: Casp6 inh)
Cc1noc(C)c1NC(=O)N(C)C[C@@H]1OCCCC[C@@H](C)Oc2ccc(NC(=O)NC(C)C)cc2C(=O)N([C@@H](C)CO)C[C@H]1C	none (no result: T cell HTS, Myeloid diff 2, Vif imaging)
N#Cc1nc(COc2ccccc2)oc1N1CCCCCC1	none
CO[C@@H]1CN(C)C(=O)c2ccc(NC(=O)c3ccc(Oc4ccccc4)cc3)cc2OC[C@H](C)NC[C@H]1C	none (no result: T cell HTS, Myeloid diff 2, Vif imaging)
CC(/C=C1\SC(=S)N(CCCC(=O)Nc2ccc(C(=O)O)cc2)C1=O)=C\c1ccccc1	none (no result: Casp6 inh)
O=C(C[C@H]1C=C[C@H](NC(=O)Nc2ccc(F)cc2)[C@@H](CO)O1)NCc1cccc(F)c1	none (no result: T cell HTS, Myeloid diff 2, Vif imaging)
c1ccc(-c2csc(NC3CCCCC3)n2)cc1	none (no result: Myeloid diff 2)
CN(/N=C/c1ccc(N(C)C)cc1)C1=NS(=O)(=O)c2ccccc21	Vif imaging 127.9
O=C(/C=C/c1ccco1)NC(=S)Nc1ccccc1O	Casp6 inh 51.4
COc1ccc(C=C2CS(=O)(=O)CC(=Cc3ccc(OC)cc3)C2=O)cc1	Vif imaging 111.6 (no result: T cell HTS)
COc1ccc(-n2c(=S)[nH]c3cc(C(=O)NCc4ccco4)ccc3c2=O)cc1OC	none
O=[N+]([O-])c1cc(/C=N/Nc2nc3ccccc3[nH]2)c(O)cc1O	Casp6 inh 60.9 (no result: Myeloid diff 2, Vif imaging)
COc1ccc2c(/C=C/c3cc[n+](C)cc3)c[nH]c2c1	Myeloid diff 2 active
O=C(NC1CCCCC1)N1CC(=O)N2[C@H](CO)[C@@H](c3ccc(-c4ccccc4)cc3)[C@H]2C1	none (no result: T cell HTS, Myeloid diff 2, Vif imaging)
Cc1ccc(NC(=S)NC2CCN(Cc3ccccc3)CC2)cc1C	Myeloid diff 2 active
O=C(C[C@H]1C[C@H]2c3cc(NC(=O)Nc4ccccc4F)ccc3O[C@H]2[C@H](CO)O1)NC1CCCC1	none (no result: T cell HTS, Myeloid diff 2, Vif imaging)
CCc1ccc2[nH]c3nc(SCC(=O)NNC(=O)c4ccc(C(C)(C)C)cc4)nnc3c2c1	Vif imaging 89.5 (no result: Casp6 inh)
O=C(CCN1C(=O)/C(=C\c2ccco2)SC1=S)Nc1ccc(C(=O)O)c(O)c1	Myeloid diff 2 inconclusive, Casp6 inh 73.0
O=C(NN1C(=O)/C(=C/c2ccc(O)c(O)c2)SC1=S)c1ccccc1	Casp6 inh 45
Cc1cc(C(=O)N/N=C\c2cc(C(C)(C)C)ccc2O)n[nH]1	Myeloid diff 2 active (no result: Casp6 inh)
CC(C)CCNC(=O)C1CCN(S(=O)(=O)c2ccc3nc4c(c(C(=O)O)c3c2)CCCCC4)CC1	none
Cc1ccccc1NC(=O)C(C)OC(=O)C1CC(=O)N(Cc2ccco2)C1 (configuration not stated)	Casp6 inh 55.3
COc1ccc(/C=C2\CCCCC2=O)cc1	none
CCNC(=O)C[C@@H]1CC[C@@H]2[C@@H](COc3ccc(NC(=O)Nc4cccc(Cl)c4)cc3C(=O)N2C)O1	none (no result: T cell HTS, Myeloid diff 2, Vif imaging)
CC(=O)OCC1=C(C(=O)O)N2C(=O)[C@@H](NC(=O)Cc3ccccc3)[C@H]2SC1	none (no result: T cell HTS)
CCN(CC)CCN(C(=O)C1=COCCO1)c1nc2ccc(C)cc2s1	Myeloid diff 2 active
O=C(Nc1nc2ccccc2[nH]1)c1ccccc1[N+](=O)[O-]	T cell HTS 30.0
O=C(O)c1cc(O)c2c(c1)[C@H]([C@H]1c3cc(C(=O)O)cc(O)c3C(=O)c3c(O[C@@H]4O[C@H](CO)[C@@H](O)[C@H](O)[C@H]4O)cccc31)c1cccc(OC3O[C@H](CO)[C@@H](O)[C@H](O)[C@H]3O)c1C2=O (some centres not stated)	Casp6 inh 82.8
COC(=O)c1ccccc1NC(=O)Cn1cnc2c(cnn2-c2ccc(C)c(C)c2)c1=O	none (no result: Myeloid diff 2, Casp6 inh, Vif imaging)
CCCC(=O)Nc1sc2c(c1C#N)CC(C)(C)NC2(C)C	none (no result: Casp6 inh)
COc1ccccc1/C=C1\SC(=S)N(CCC(=O)Nc2ccc(C(=O)O)c(O)c2)C1=O	Casp6 inh 40.8
Cc1cccnc1NC(=O)c1ccc([N+](=O)[O-])o1	none (no result: Casp6 inh)
COc1ccc(C2C(C#N)=C(N)SC(N)=C2C#N)cc1OC	Myeloid diff 2 active (no result: Casp6 inh)
CN(C)c1ccc(/C=C2\N=C(c3ccc(Cl)c([N+](=O)[O-])c3)NC2=O)cc1	Myeloid diff 2 active (no result: Casp6 inh)
O=C(c1cccs1)N1CCN(C(=O)c2cccs2)C1=S	Myeloid diff 2 inconclusive, Vif imaging 75.8 (no result: T cell HTS)
CC(=O)Nc1ccc(NC(=O)C(C)OC(=O)/C(C#N)=C/c2ccc(N(C)C)cc2)cc1 (configuration not stated)	Vif imaging 124

Source: PubChem BioAssay
